Screening data as filed in PubChem.
A selection: hits, their analogues and other compounds. The true share with any hit is near 2.3%.
GPR7 antagonist: antagonists of human GPR7 (neuropeptides B/W receptor 1); P48145; GPR7-expressing cells, fluorescence antagonist assay; inhibition, % at 4.4 µM; actives 1.1% (n = 290,000); AID 1861; in the data active = inhibition above about 16%, passing the limit was not always enough;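 also: cells stimulated with the agonist NPW; 0% = agonist with vehicle and 100% = vehicle without agonist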
EBNA-1 inhibitor: blocks EBNA-1 binding to DNA. EBNA-1 DNA binding, fluorescence polarization. inhibition, % at 14.8 µM. actives 0.34% (n = 300,000); in the data active = inhibition above about 28%
EBV gp42 block: blocks Epstein-Barr virus glycoprotein 42 binding; Q1HVG2; Fluorescence polarization binding assay, mP read-out; AID 1085; actives 0.42% (n = 220,000); inhibition, % (tested at 21.74 µM); in the data active = inhibition above about 50%
Target sequence (Q1HVG2 whole entry, looked up): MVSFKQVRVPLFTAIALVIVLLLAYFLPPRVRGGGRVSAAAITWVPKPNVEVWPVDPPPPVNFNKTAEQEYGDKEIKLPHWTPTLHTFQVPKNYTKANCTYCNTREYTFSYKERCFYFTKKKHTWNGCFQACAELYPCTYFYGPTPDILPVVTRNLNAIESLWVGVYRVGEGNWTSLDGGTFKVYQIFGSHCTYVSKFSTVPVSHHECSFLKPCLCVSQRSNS
core dimer inh: HCV core protein dimerization inhibition. AID 1899. inhibition, % at 5 µM. actives 0.33% (n = 300,000). TR-FRET GST/Flag-core106 dimerization, 1536-well;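 active = inhibition above the mean of all tested compounds plus 3 SD, set per screening campaign, cut at about 45% in these data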
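Assay system – GST-tagged and Flag-tagged HCV core protein residues 1-106 · Quantity – core106 proteins, GST 13.5 nM and Flag 17 nM · Benchmarks – unlabelled core106 and no-GST-core106 wells · Read-out basis – percent inhibition of core106 dimerization signal · Detection – time-resolved FRET, ex 340 nm, em 617 and 671 nm · Schedule – 4 h at 22.5 °C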
HCV NS3 hel inh: blocks Hepatitis C virus NS3 helicase unwinding | inhibition, % at 10.9 µM | NS3 helicase DNA unwinding, Cy5 molecular beacon fluorescence | actives 0.56% (n = 290,000);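 active = inhibition above the mean of all tested compounds plus 3 SD, set per campaign, cut at about 35% in these data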;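 also: 0% = DMSO wells and 100% = thioflavine S control wells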
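Assay system: hepatitis C virus NS3 helicase domain fragment enzyme. Also added: annealed dual-labelled DNA beacon duplex, ATP-started. Timing: 1 h reaction at 25 °C, ATP-initiated. Technique: Cy5 fluorescence at 0 and 60 min, beacon hairpin quenching. Evaluation: % inhibition of unwinding. Replication: one well per compound.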
ZTA counter: ZTA (EBV) inhibition in EBNA-1 counter-screen; ZTA-DNA binding, fluorescence polarization; inhibition, % at 11 µM; actives 0.15% (n = 320,000); in the data active = inhibition above about 33%
Target sequence (P03206 whole entry, looked up): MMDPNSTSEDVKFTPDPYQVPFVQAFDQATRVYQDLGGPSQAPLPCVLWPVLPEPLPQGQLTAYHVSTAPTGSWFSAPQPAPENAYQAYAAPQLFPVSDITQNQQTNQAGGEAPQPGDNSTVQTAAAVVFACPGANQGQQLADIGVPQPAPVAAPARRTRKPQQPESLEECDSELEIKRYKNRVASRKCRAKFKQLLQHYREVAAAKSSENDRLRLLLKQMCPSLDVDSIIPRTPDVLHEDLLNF
NS3 helicase cf: confirmation of Hepatitis C virus NS3 helicase inhibitors; shares compounds with HCV NS3 hel inh; NS3 helicase DNA unwinding, Cy5 molecular beacon fluorescence; inhibition, % at 10.9 µM; actives 31% (n = 1,600);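 active = inhibition above the mean of all tested compounds plus 3 SD, cutoff set per campaign, cut at about 36% in these data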
FID counter trip: intercalator displacement, NS3 helicase counter-screen | actives 4% (n = 1,600) | DNA fluorescent intercalator displacement, fluorescence | shares compounds with HCV NS3 hel inh | inhibition, % at 7.9 µM | AID 1945; in the data active = inhibition above about 37%;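 also: 0% = vehicle and 100% = reference compound; higher means more displacement of ethidium bromide from the DNA hairpin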
An asterisk follows results filed as active; / = not tested or not shown.

SMILES	GPR7 antagonist	EBNA-1 inhibitor	EBV gp42 block	core dimer inh	HCV NS3 hel inh	ZTA counter	NS3 helicase cf	FID counter trip
CCc1nnc(NC(=O)CCC(=O)Nc2ccc(OC)cc2OC)s1	3	-17	/	-6	2	-8	/	/
CC(C)COc1ccc(-c2nnc(-c3ccco3)o2)cc1	2	-2	1	1	16	-21	/	/
N#CC1=C(N)SC(C(=O)c2ccccc2)C1c1cccs1 (centres undefined)	-7	-5	9	-3	27	-10	/	/
Cc1cc(/C=C2\SC(=S)NC2=O)c(C)n1C1CC1	1	0	-59	-6	76*	-25	36*	28
COc1ccccc1-c1ccc(/C=C2\C=CC(=O)O2)o1	-5	-8	-68	23	37*	12	-5	-3
CCc1cc(=O)oc2cc(C)c(CN3CCCCC3)c(O)c12	5	6	7	16	36*	5	-24	-5
CCC1Oc2ccc(C)cc2N(CC(=O)NCc2cc(OC)ccc2OC)C1=O (centres undefined)	-1	10	-8	-2	-5	18	/	/
COc1ccc(Cc2nnc(NC(=O)c3ccc(F)cc3)s2)cc1OC	-2	-9	/	-9	47*	-29	-12	-4
Cc1ccccc1NC(=S)NCCSc1ccc(Cl)cc1	-14	-7	5	1	78*	-2	6	-1
O=C(CN1CCN(c2cccc(Cl)c2)CC1)NCc1ccccc1	-3	-2	/	6	-25	2	/	/
CCOc1ccc(S(=O)(=O)N/N=C(\C)C2CCCCC2)cc1	-9	8	-1	-6	43*	8	-2	9
O=C(O)CN1C(=O)/C(=C\C(Br)=C\c2ccccc2)SC1=S	5	-14	/	6	38*	5	72*	22
O=C1CSC(=S)N1/N=C/C=C/c1ccccc1	7	4	-7	53*	39*	-4	7	10
O=C(CN1C(=O)NC2(CCCC2)C1=O)OCCOc1ccc(Cl)cc1	/	1	/	-3	/	7	/	/
O=C(COc1ccc2ccccc2c1)N[C@@H](C(=O)O)c1ccc(O)cc1	22	-9	/	-7	43*	-6	-29	-4
Cc1ccc2c(c1)[C@@H]1CN(C)CC[C@@H]1N2S(=O)(=O)c1ccc(F)cc1	5	13	-16	-5	-20	10	/	/
COc1ccccc1-n1c(SCC(=O)NC(C)(C)C)nc(O)cc1=O	-10	0	-4	8	36*	-1	-18	3
Cc1ccc(-c2nnc(NCc3nc4ccccc4[nH]3)c3ccccc23)cc1S(=O)(=O)N1CCOCC1	-12	3	-16	9	-42	10	/	/
O=c1cc(-c2ccccc2)nc2cc(-c3ccc(F)cc3)[nH]n12	/	15	/	-2	/	-2	/	/
S=C(NC1CC1)N1CCCc2ccccc21	-4	-15	/	-2	14	-19	/	/
CCN(CC)CCN1C(=O)C(=O)/C(=C(/O)c2ccc(S(=O)(=O)N3CCOCC3)cc2)C1c1ccc(C(C)(C)C)cc1 (centres undefined)	-8	-3	/	-7	46*	-6	-6	-21
COc1ccccc1NC(=O)NCC(c1ccco1)N1CCCCC1 (centres undefined)	0	3	0	-1	0	-9	/	/
COc1ccc(NC(=O)/C(C#N)=C\C=C\c2ccco2)cc1	7	2	5	0	85*	-4	-4	0
O=C(CN1CCN(c2ccc(O)cc2)CC1)NCC(=O)Nc1ccc(F)c(F)c1F	/	/	/	/	/	1	/	/
COc1ccc(S(=O)(=O)N2CCOCC2)cc1NC(=O)c1ccc2c(c1)OCCO2	-3	10	-7	4	8	14	/	/
SMILES	GPR7 antagonist	EBNA-1 inhibitor	EBV gp42 block	core dimer inh	HCV NS3 hel inh	ZTA counter	NS3 helicase cf	FID counter trip
CCOc1ccc(OCCCCN(C)C)cc1	9	15	-30	-2	49*	-5	-7	15
CCC1CCCCN1C(=O)Nc1cc(Cl)ccc1OC (centres undefined)	-12	5	-8	-3	-3	-18	/	/
COc1ccc(N2CCN(C(c3ccccc3OC)c3nnnn3C3CCCC3)CC2)cc1 (centres undefined)	4	/	-22	/	2	/	/	/
O=CN1Cc2ccccc2-c2ccccc2C1	1	/	/	/	2	/	/	/
O=C1NN(c2ccccc2)C(=O)/C1=C\c1ccccc1OCC(=O)N1CCOCC1	-15	-4	-2	0	49*	-10	-16	0
CC1(C)CC2(CCO1)OC(=O)CC2C(=O)Nc1ccccc1Cl (centres undefined)	6	3	-13	1	1	-1	/	/
Cc1nc(SCC(=O)Nn2c(-c3ccccc3)nc3ccccc3c2=O)n[nH]1	-11	9	4	2	47*	-8	-16	2
CCCCCOc1ccc(N2C(=O)CC(N(O)c3ccccc3)C2=O)cc1 (centres undefined)	-13	4	-12	18	45*	-22	7	4
COc1ccc(NC(=O)c2ccccc2F)cc1Cl	7	-5	-2	-2	-3	5	/	/
COc1cccc(OCCOc2ccc(/C=C3/SC(=S)NC3=O)cc2)c1	10	1	/	40	48*	18	54*	13
CC(OC(=O)c1ccc(Cl)c(S(=O)(=O)N2CCCC2)c1)C(=O)NC1CCCCC1C (centres undefined)	-15	-12	/	-20	37*	-11	-14	-16
COc1cc(CNCCc2ccc(S(N)(=O)=O)cc2)ccc1OCc1ccc(Cl)cc1	25	-5	1	-7	-83	-18	/	/
CN(C)c1ccc(N=C/C=C2/N(C)c3ccccc3C2(C)C)cc1	-2	/	-51	/	36*	/	-13	42*
CC(Cc1ccccc1)C(=O)N[C@@H](CO)Cc1ccccc1 (some centres undefined)	-11	0	-17	6	1	3	/	/
O=c1ccc2[n+]([O-])c3ccc(O)cc3oc-2c1	-6	/	110*	/	37*	/	-1	-40
COCCN(C(=O)CNC(=O)c1ccco1)C(C(=O)NC1CCCC1)c1ccc(OC)cc1 (centres undefined)	-7	-4	/	-16	44*	-7	-4	6
O=C(CC1SC(=O)N(c2ccccc2)C1=O)Nc1ccccc1 (centres undefined)	-7	6	3	-4	38*	10	-22	12
COc1ccccc1NC(=S)N1CCC(NC(=O)c2ccco2)CC1	-13	-4	-14	3	6	0	/	/
